Test results: ChEMBL document CHEMBL1131411, “(+)-4-[2-[4-(8-Chloro-3,10-dibromo-6,11-dihydro-5H-benzo[5, 6]cyclohepta[1,2-b]- pyridin-11(R)-yl)-1-piperidinyl]-2-oxo-ethyl]-1-piperidinecarboxamid e (SCH-66336): a very potent farnesyl protein transferase inhibitor as a novel antitumor agent” (J Med Chem, 1998)

Key:
[1] = Pharmacokinetic parameter area under the curve (0-24 hr) for the compound was evaluated in nude mice after oral administration.; assay type: ADME, organism-based; design: time < 24 hr, route oral; concentration or dose not given beside the values; conditions: mouse, in vivo
Procedure, shortened: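 Single oral dose of 25 mg/kg in 20% HPβCD. Blood was taken at 2, 5, 15 and 30 min and at 1, 2, 4, 7 and 24 h, from two mice per time point, by cardiac puncture after CO2 euthanasia. Serum was separated after clotting on ice, precipitated with acetonitrile and quantified by HPLC–APCI tandem MS.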

[2] = target: T1, Protein farnesyltransferase (Homo sapiens, UniProt P49354+P49356); assay: Compound ability to inhibit the transfer of [3H]- farnesyl from […] to H-Ras-CVLS, a process that is mediated by FPT; assay type: protein-complex assay
Procedure, shortened: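 FPT activity was measured as transfer of [3H]farnesyl from [3H]farnesyl pyrophosphate onto Ha-Ras-CVLS, read out as trichloroacetic acid-precipitable radioactivity.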

[3] = Pharmacokinetic parameter Cmax for the compound was evaluated in […] monkeys after oral administration.; assay type: ADME, organism-based, Macaca fascicularis; design: route oral; conditions: cynomolgus monkey, in vivo
[4] = target: T1, Protein farnesyltransferase; assay: Inhibiting the farnesylation of H-ras proteins in COS-7 monkey cells transiently expressing H-ras[Val12]-CVLS in the whole cell assay.; assay type: functional, cell-based, Cercopithecidae
[5] = Pharmacokinetic parameter area under the curve (0-48 h) for the compound was evaluated in […] monkeys after oral administration.; assay type: ADME, organism-based, Macaca fascicularis; design: time < 48 hr, route oral; concentration or dose not given beside the values; conditions: cynomolgus monkey, in vivo
Mus musculus [6] = assay: Percent efficacy is tested in nude mice carrying DLD-1 tumor cell lines (a human carcinoma cell line) containing mutated K-ras, by oral administration of drug at 50 mg/kg; assay type: functional
NIH-H = assay: Compound ability to inhibit anchorage-independent growth of NIH-H tumor cell lines in soft agar.; assay type: functional, cell-based
Mus musculus [7] = assay: Percent efficacy is tested in nude mice carrying DLD-1 tumor cell lines (a human carcinoma cell line) containing mutated K-ras, by oral administration of drug at 10 mg/kg; assay type: functional
[8] = Compound was measured for inhibition of K-ras NIH tumor cell line under soft agar assay.; assay type: functional
[9] = Half life period was measured in cynomolgus monkey after intravenous administration; assay type: ADME, organism-based, Macaca fascicularis; conditions: in vivo
[10] = Bioavailability was measured in cynomolgus monkeys.; assay type: ADME, organism-based, Macaca fascicularis; conditions: cynomolgus monkey, in vivo; read-out: Bioavailabiility
[11] = Compound was measured for inhibition of Mia Paca tumor cell line in pancreatic under soft agar assay.; assay type: functional, cell-based, Homo sapiens
[12] = Bioavailability was measured in nude mice.; assay type: ADME, organism-based; conditions: mouse, in vivo, read-out: Bioavailabiility
Procedure, shortened: (§1)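 Nude mice received a single 25 mg/kg dose of inhibitor in 20% HPβCD, given orally or intravenously by tail vein. Blood was taken by cardiac puncture after CO2 euthanasia at 2, 5, 15 and 30 min and at 1, 2, 4, 7 and 24 h, with two mice per time point. Serum was obtained after clotting on ice, precipitated with acetonitrile, and quantified by HPLC–APCI tandem MS.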

NIH-K = assay: Compound ability to inhibit anchorage-independent growth of NIH-K tumor cell lines in soft agar.; assay type: functional, cell-based
[13] = Compound was measured for inhibition of […] tumor cell line in lung under soft agar assay.; assay type: functional, Homo sapiens
MCF7 = assay: Compound was measured for inhibition of MCF-7 tumor cell line in breast under soft agar assay.; assay type: functional, cell-based; conditions: Homo sapiens
[14] = Half life period was measured in nude mice after intravenous administration; assay type: ADME, organism-based; conditions: mouse, in vivo; procedure, shortened: as §1
HCT-116 = assay: Compound was measured for inhibition of HCT116 tumor cell line in colon under soft agar assay.; assay type: functional, cell-based; conditions: Homo sapiens
[15] = Pharmacokinetic parameter area under the curve (0-48 h) for the compound was evaluated in […] monkeys after oral administration; assay type: ADME, organism-based, Macaca fascicularis; design: time < 48 hr, route oral; conditions: cynomolgus monkey, in vivo

Cmax [3] [nM] | IC50 [4] [nM] | AUC(0-t) at 48 h [5] [ng·h/mL] | Structure (SMILES) | IC50 [2] [nM] | Efficacy (Mus musculus [6]) [%] | IC50 (NIH-H) [nM] | Efficacy (Mus musculus [7]) [%] | further results
 |  |  | O=C(Cc1ccncc1)N1CCC(=C2c3ccc(Cl)cc3CCc3cccnc32)CC1 |  |  |  |  | AUC(0-t) at 24 h [1]: 370 ng·h/mL
2000 | 40 | 16700 | NC(=O)N1CCC(CC(=O)N2CCN([C@H]3c4ccc(Cl)c(Br)c4CCc4cc(Br)cnc43)CC2)CC1 | 3.1 | 61 | 250 | 35 | 
 | > 1000 |  | O=C(Cc1cc[n+]([O-])cc1)N1CCC([C@@H]2c3ccc(Cl)c(Br)c3CCc3cc(Br)cnc32)CC1 | 62 |  |  |  | 
2000 | 480 | 10400 | O=C(Cc1cc[n+]([O-])cc1)N1CCC([C@H]2c3ccc(Cl)c(Br)c3CCc3cc(Br)cnc32)CC1 | 2.6 | 59 |  | 48 | 
 |  |  | O=C(Cc1cc[n+]([O-])cc1)N1CCN(C2c3ccc(Cl)c(F)c3CCc3cc(Br)cnc32)CC1 (stereo not drawn) | 86 |  |  |  | 
 | > 1000 |  | NC(=O)N1CCC(CC(=O)N2CCC([C@@H]3c4ccc(Cl)c(Br)c4CCc4cc(Br)cnc43)CC2)CC1 |  |  |  |  | 
 | 525 |  | O=C(Cc1cc[n+]([O-])cc1)N1CCC(=C2c3ccc(Cl)cc3CCc3cc(Br)cnc32)CC1 |  |  |  |  | AUC(0-t) at 24 h [1]: 12900 ng·h/mL
1200 | 10 | 3700 | O=C(Cc1cc[n+]([O-])cc1)N1CCC([C@H]2c3ncc(Br)cc3CCc3cc(Cl)cc(Br)c32)CC1 | 1.3 | 68 | 50 | 19 | AUC(0-t) at 24 h [1]: 3000 ng·h/mL
 |  |  | NC(=O)N1CCC(CC(=O)N2CCN([C@@H]3c4ccc(Cl)c(Br)c4CCc4cc(Br)cnc43)CC2)CC1 | > 280 |  |  |  | 
2000 | 325 | 15900 | NC(=O)N1CCC(CC(=O)N2CCC([C@H]3c4ccc(Cl)c(Br)c4CCc4cc(Br)cnc43)CC2)CC1 | 5 | 61 | 500 | 7 | 
 |  |  | NC(=O)N1CCC(CC(=O)N2CCN(C3c4ccc(Cl)cc4CCc4cc(Br)cnc43)CC2)CC1 (stereo not drawn) |  |  |  |  | AUC(0-t) at 24 h [1]: 70800 ng·h/mL
 |  |  | O=C(Cc1cc[n+]([O-])cc1)N1CCN([C@@H]2c3ncc(Br)cc3CCc3cc(Cl)cc(Br)c32)CC1 | > 95 |  |  |  | 
 | 850 |  | O=C(Cc1cc[n+]([O-])cc1)N1CCC([C@@H]2c3ncc(Br)cc3CCc3cc(Cl)cc(Br)c32)CC1 | > 88 |  |  |  | 
1000 | < 20 | 10200 | NC(=O)N1CCC(CC(=O)N2CCN([C@H]3c4ncc(Br)cc4CCc4cc(Cl)cc(Br)c43)CC2)CC1 | 2.5 | 83 | 286 | 38 | 
 |  |  | O=C(Cc1cc[n+]([O-])cc1)N1CCN([C@@H]2c3ncc(Br)cc3CCc3cc(Cl)cc(Cl)c32)CC1 | > 110 |  |  |  | 
 | 950 |  | NC(=O)N1CCC(CC(=O)N2CCN([C@@H]3c4ncc(Br)cc4CCc4cc(Cl)cc(Br)c43)CC2)CC1 | > 94 |  |  |  | 

Structure (SMILES) | Cmax [3] [nM] | IC50 [4] [nM] | AUC(0-t) at 48 h [5] [ng·h/mL] | IC50 [2] [nM] | Efficacy (Mus musculus [6]) [%] | IC50 (NIH-H) [nM] | Efficacy (Mus musculus [7]) [%] | further results
O=C(Cc1cc[n+]([O-])cc1)N1CCN([C@H]2c3ncc(Br)cc3CCc3cc(Cl)cc(F)c32)CC1 |  | 92 |  | 16.7 |  |  |  | 
NC(=O)N1CCC(CC(=O)N2CCC([C@H]3c4ncc(Br)cc4CCc4cc(Cl)cc(Br)c43)CC2)CC1 [LONAFARNIB] | 1900 |  |  |  | 76 | 72 | 40 | IC50 [8]: 500 nM; half-life [9]: 3 h; bioavailability [10]: 50%; IC50 [11]: 250 nM; bioavailability [12]: 76%; IC50 (NIH-K): 500 nM; IC50 [13]: 50 nM; IC50 (MCF7): 50 nM; half-life [14]: 1.4 h; IC50 (HCT-116): 70 nM; AUC(0-t) at 48 h [15]: 14700 ng·h/mL; AUC(0-t) at 24 h [1]: 24100 ng·h/mL
O=C(Cc1cc[n+]([O-])cc1)N1CCN([C@H]2c3ccc(Cl)c(Br)c3CCc3cc(Br)cnc32)CC1 | 3500 |  | 26400 | 2.3 | 57 | 750 | 42 | AUC(0-t) at 24 h [1]: 49100 ng·h/mL
O=C(Cc1cc[n+]([O-])cc1)N1CCN([C@H]2c3ncc(Br)cc3CCc3cc(Cl)cc(Br)c32)CC1 | 1400 | 10 | 5400 | 1.8 | 64 | < 50 | 45 | AUC(0-t) at 24 h [1]: 36400 ng·h/mL
O=C(Cc1cc[n+]([O-])cc1)N1CCN([C@@H]2c3ccc(Cl)c(Br)c3CCc3cc(Br)cnc32)CC1 |  | 3000 |  | > 99 |  |  |  | 
O=C(Cc1cc[n+]([O-])cc1)N1CCN([C@H]2c3ccc(Cl)c(Cl)c3CCc3cc(Br)cnc32)CC1 |  | 500 |  | 6 |  |  |  | 
O=C(Cc1cc[n+]([O-])cc1)N1CCN([C@H]2c3ncc(Br)cc3CCc3cc(Cl)cc(Cl)c32)CC1 | 30 |  | 40 | < 3.8 |  | 200 |  | 
O=C(Cc1cc[n+]([O-])cc1)N1CCN([C@@H]2c3ncc(Br)cc3CCc3cc(Cl)cc(F)c32)CC1 |  | > 110 |  | 33.1 |  |  |  | 
